Measurements published in ChEMBL document CHEMBL1130185, “Search for DNA repair inhibitors: selective binding of nucleic bases-acridine conjugates to a DNA duplex containing an abasic site” (J Med Chem, 1997).

How the values were obtained:
[1] = Deprotonation equilibrium constant for compound was determined; format: ADME
In short: (§1)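 pKa values were determined by potentiometric titration of the acridine ligand at 5 × 10^-4 M across pH 2-12. The distribution of nonprotonated, mono-, bi- and higher protonated species was estimated graphically from the titration curves.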

[2] = Deprotonation equilibrium constant for compound was determined at pH<4; format: ADME; in short: as §1

Row | Compound | pKa [1] | pKa [2]
1 | COc1ccc2nc3cc(Cl)ccc3c(NCCCNCCCN)c2c1 | 10 | –
2 | COc1ccc2nc3cc(Cl)ccc3c(NCCCNCCCNCCn3cnc4c(N)nc(N)nc43)c2c1 | 9.8 | 4
